# Laboratory results taken from ChEMBL document CHEMBL1147958, “Evaluation of the anti-inflammatory and anti-nociceptive activities of novel synthesized melatonin analogues” (2007).
# How the values were obtained:
# Rattus norvegicus [1] = assay: Inhibition of carrageenan-induced paw oedema in Sprague-Dawley rat at 4 mg/kg, sc after 1 hr; type: functional; details: read-out: Inhibition, route subcutaneous
# In short: (§1)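 Rats (n = 6/group) got the test agent s.c. (0.5 mL) as a 30 min pretreatment. Oedema was induced by sub-plantar 1% lambda-carrageenan in saline into the right hind paw, with saline in the contralateral paw. Paw volume was measured by plethysmometer before injection and at 1, 2, 3 and 4 h, and expressed as % change from pre-drug values.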
# Rattus norvegicus [2] = assay: Antinociceptive activity in Sprague-Dawley rat at 4 mg/kg, sc assessed as increase in latency time after 1 hr by hot plate method; type: functional; details: route subcutaneous
# In short: (§2)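 Rats (n = 6/group) were dosed s.c. 30 min before testing on a hot-plate held at 52 °C, 30 s cut-off. Reaction latency was read at 1 and 2 h and expressed as % increase over each group's pre-drug basal latency, with indomethacin as the reference control. Groups were compared by ANOVA and Duncan's test.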
# Rattus norvegicus [3] = assay: Inhibition of carrageenan-induced paw oedema in Sprague-Dawley rat at 4 mg/kg, sc after 2 hrs; type: functional; details: read-out: Inhibition, route subcutaneous; in short: as §1
# Rattus norvegicus [4] = assay: […] in Sprague-Dawley rat assessed as inhibition of number of indomethacin-induced gastric lesions at 4 mg/kg, sc; type: functional; details: Stomach, route subcutaneous
# In short: (§3)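 Sprague-Dawley rats (120–130 g, food and water ad libitum) got indomethacin 20 mg/kg s.c. to induce gastric mucosal damage, with the test agent given s.c. at the time of indomethacin injection. Rats were killed 24 h later. Stomachs were opened along the greater curvature, rinsed with saline, and lesions counted and severity-scored on a previously described scale. Results are % decrease versus the indomethacin control.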
# Mus musculus [5] = assay: Antinociceptive activity in Swiss Albino mouse assessed as inhibition of acetic acid-induced writhes per 30 min at 4 mg/kg, sc; details: 0.5 h, read-out: Inhibition
# Rattus norvegicus [6] = assay: Inhibition of carrageenan-induced paw oedema in Sprague-Dawley rat at 4 mg/kg, sc after 4 hrs; type: functional; details: read-out: Inhibition, route subcutaneous; in short: as §1
# Rattus norvegicus [7] = assay: […] in Sprague-Dawley rat assessed as inhibition of indomethacin-induced gastric lesions severity at 4 mg/kg, sc; type: functional; details: Stomach, route subcutaneous; in short: as §3
# Rattus norvegicus [8] = assay: Inhibition of carrageenan-induced paw oedema in Sprague-Dawley rat at 4 mg/kg, sc after 3 hrs; type: functional; details: read-out: Inhibition, route subcutaneous; in short: as §1
# Rattus norvegicus [9] = assay: Antinociceptive activity in Sprague-Dawley rat at 4 mg/kg, sc assessed as increase in latency time after 2 hrs by hot plate method; type: functional; details: route subcutaneous; in short: as §2
# Rattus norvegicus [10] = assay: Antinociceptive activity in sc dosed Sprague-Dawley rat assessed as increase in latency time after 2 hrs by hot plate method; type: functional; in short: as §2
# Rattus norvegicus [11] = assay: Antinociceptive activity in sc dosed Sprague-Dawley rat assessed as increase in latency time after 1 hr by hot plate method; type: functional; in short: as §2
# Rattus norvegicus [12] = assay: Antinociceptive activity in Sprague-Dawley rat at 5.13 mg/kg, sc assessed as increase in latency time after 2 hrs by hot plate method; type: functional; details: route subcutaneous; in short: as §2
# Mus musculus [13] = assay: Antinociceptive activity in Swiss Albino mouse assessed as inhibition of acetic acid-induced writhes per 30 min at 5.13 mg/kg, sc; details: 0.5 h, read-out: Inhibition
# Rattus norvegicus [14] = assay: […] in Sprague-Dawley rat assessed as inhibition of indomethacin-induced gastric lesions severity at 5.13 mg/kg, sc; type: functional; details: Stomach, route subcutaneous; in short: as §3
# Rattus norvegicus [15] = assay: Antinociceptive activity in Sprague-Dawley rat assessed as inhibition of number of indomethacin-induced gastric lesions at 5.13 mg/kg, sc; type: functional; details: Stomach, route subcutaneous; in short: as §3
# Rattus norvegicus [16] = assay: Inhibition of carrageenan-induced paw oedema in Sprague-Dawley rat at 5.13 mg/kg, sc after 3 hrs; type: functional; details: read-out: Inhibition, route subcutaneous; in short: as §1
# Rattus norvegicus [17] = assay: Inhibition of carrageenan-induced paw oedema in Sprague-Dawley rat at 5.13 mg/kg, sc after 4 hrs; type: functional; details: read-out: Inhibition, route subcutaneous; in short: as §1
# Rattus norvegicus [18] = assay: Inhibition of carrageenan-induced paw oedema in Sprague-Dawley rat at 5.13 mg/kg, sc after 2 hrs; type: functional; details: read-out: Inhibition, route subcutaneous; in short: as §1
# Rattus norvegicus [19] = assay: Inhibition of carrageenan-induced paw oedema in Sprague-Dawley rat at 5.13 mg/kg, sc after 1 hr; type: functional; details: read-out: Inhibition, route subcutaneous; in short: as §1
# Rattus norvegicus [20] = assay: Antinociceptive activity in Sprague-Dawley rat at 5.13 mg/kg, sc assessed as increase in latency time after 1 hr by hot plate method; type: functional; details: route subcutaneous; in short: as §2
# Rattus norvegicus [21] = assay: Antinociceptive activity in Sprague-Dawley rat at 6.88 mg/kg, sc assessed as increase in latency time after 1 hr by hot plate method; type: functional; details: route subcutaneous; in short: as §2
# Rattus norvegicus [22] = assay: Inhibition of carrageenan-induced paw oedema in Sprague-Dawley rat at 6.88 mg/kg, sc after 2 hrs; type: functional; details: read-out: Inhibition, route subcutaneous; in short: as §1
# Rattus norvegicus [23] = assay: Inhibition of carrageenan-induced paw oedema in Sprague-Dawley rat at 6.88 mg/kg, sc after 1 hr; type: functional; details: read-out: Inhibition, route subcutaneous; in short: as §1
# Rattus norvegicus [24] = assay: Inhibition of carrageenan-induced paw oedema in Sprague-Dawley rat at 6.88 mg/kg, sc after 3 hrs; type: functional; details: read-out: Inhibition, route subcutaneous; in short: as §1
# Rattus norvegicus [25] = assay: Antinociceptive activity in Sprague-Dawley rat at 6.88 mg/kg, sc assessed as increase in latency time after 2 hrs by hot plate method; type: functional; details: route subcutaneous; in short: as §2
# Mus musculus [26] = assay: Antinociceptive activity in Swiss Albino mouse assessed as inhibition of acetic acid-induced writhes per 30 min at 6.88 mg/kg, sc; details: 0.5 h, read-out: Inhibition
# Rattus norvegicus [27] = assay: Antinociceptive activity in Sprague-Dawley rat assessed as inhibition of number of indomethacin-induced gastric lesions at 6.88 mg/kg, sc; type: functional; details: Stomach, route subcutaneous; in short: as §3
# Rattus norvegicus [28] = assay: […] in Sprague-Dawley rat assessed as inhibition of indomethacin-induced gastric lesions severity at 6.88 mg/kg, sc; type: functional; details: Stomach, route subcutaneous; in short: as §3
# Rattus norvegicus [29] = assay: Inhibition of carrageenan-induced paw oedema in Sprague-Dawley rat at 6.88 mg/kg, sc after 4 hrs; type: functional; details: read-out: Inhibition, route subcutaneous; in short: as §1
# Mus musculus [30] = assay: Antinociceptive activity in Swiss Albino mouse assessed as inhibition of acetic acid-induced writhes per 30 min at 5.16 mg/kg, sc; details: 0.5 h, read-out: Inhibition
# Rattus norvegicus [31] = assay: Antinociceptive activity in Sprague-Dawley rat assessed as inhibition of number of indomethacin-induced gastric lesions at 5.16 mg/kg, sc; type: functional; details: Stomach, route subcutaneous; in short: as §3
# Rattus norvegicus [32] = assay: Inhibition of carrageenan-induced paw oedema in Sprague-Dawley rat at 5.16 mg/kg, sc after 3 hrs; type: functional; details: read-out: Inhibition, route subcutaneous; in short: as §1
# Rattus norvegicus [33] = assay: […] in Sprague-Dawley rat assessed as inhibition of indomethacin-induced gastric lesions severity at 5.16 mg/kg, sc; type: functional; details: Stomach, route subcutaneous; in short: as §3
# Rattus norvegicus [34] = assay: Inhibition of carrageenan-induced paw oedema in Sprague-Dawley rat at 5.16 mg/kg, sc after 1 hr; type: functional; details: read-out: Inhibition, route subcutaneous; in short: as §1
# Rattus norvegicus [35] = assay: Inhibition of carrageenan-induced paw oedema in Sprague-Dawley rat at 5.16 mg/kg, sc after 2 hrs; type: functional; details: route subcutaneous; in short: as §1
# Rattus norvegicus [36] = assay: Inhibition of carrageenan-induced paw oedema in Sprague-Dawley rat at 5.16 mg/kg, sc after 4 hrs; type: functional; details: route subcutaneous; in short: as §1
# Rattus norvegicus [37] = assay: Antinociceptive activity in Sprague-Dawley rat at 5.16 mg/kg, sc assessed as increase in latency time after 2 hrs by hot plate method; type: functional; details: route subcutaneous; in short: as §2
# Rattus norvegicus [38] = assay: Antinociceptive activity in Sprague-Dawley rat at 5.16 mg/kg, sc assessed as increase in latency time after 1 hr by hot plate method; type: functional; details: route subcutaneous; in short: as §2
# Rattus norvegicus [39] = assay: Antinociceptive activity in Sprague-Dawley rat assessed as inhibition of number of indomethacin-induced gastric lesions at 5.40 mg/kg, sc; type: functional; details: Stomach, route subcutaneous; in short: as §3
# Rattus norvegicus [40] = assay: Inhibition of carrageenan-induced paw oedema in Sprague-Dawley rat at 5.40 mg/kg, sc after 4 hrs; type: functional; details: read-out: Inhibition, route subcutaneous; in short: as §1
# Mus musculus [41] = assay: Antinociceptive activity in Swiss Albino mouse assessed as inhibition of acetic acid-induced writhes per 30 min at 5.40 mg/kg, sc; details: 0.5 h
# Rattus norvegicus [42] = assay: Inhibition of carrageenan-induced paw oedema in Sprague-Dawley rat at 5.40 mg/kg, sc after 3 hrs; type: functional; details: read-out: Inhibition, route subcutaneous; in short: as §1
# Rattus norvegicus [43] = assay: Antinociceptive activity in Sprague-Dawley rat at 5.40 mg/kg, sc assessed as increase in latency time after 2 hrs by hot plate method; type: functional; details: dose 5.4 mg/kg; route subcutaneous; in short: as §2
# Rattus norvegicus [44] = assay: Inhibition of carrageenan-induced paw oedema in Sprague-Dawley rat at 5.40 mg/kg, sc after 1 hr; type: functional; details: read-out: Inhibition, route subcutaneous; in short: as §1
# Rattus norvegicus [45] = assay: […] in Sprague-Dawley rat assessed as inhibition of indomethacin-induced gastric lesions severity at 5.40 mg/kg, sc; type: functional; details: Stomach, route subcutaneous; in short: as §3
# Rattus norvegicus [46] = assay: Inhibition of carrageenan-induced paw oedema in Sprague-Dawley rat at 5.40 mg/kg, sc after 2 hrs; type: functional; details: read-out: Inhibition, route subcutaneous; in short: as §1
# Rattus norvegicus [47] = assay: Antinociceptive activity in Sprague-Dawley rat at 5.40 mg/kg, sc assessed as increase in latency time after 1 hr by hot plate method; type: functional; details: dose 5.4 mg/kg; route subcutaneous; in short: as §2
smiles,measurement,setting,value
COc1ccc2[nH]cc(CCNC(C)=O)c2c1 [MELATONIN],inhibition in vivo at 4 mg/kg,Rattus norvegicus [1],50.8%
same,Activity,Rattus norvegicus [2],39.7%
same,inhibition in vivo at 4 mg/kg,Rattus norvegicus [3],50.1%
same,inhibition in vivo at 4 mg/kg,Rattus norvegicus [4],56.3%
same,inhibition in vivo at 4 mg/kg,Mus musculus [5],55.6%
same,inhibition in vivo at 4 mg/kg,Rattus norvegicus [6],30%
same,inhibition in vivo at 4 mg/kg,Rattus norvegicus [7],69%
same,inhibition in vivo at 4 mg/kg,Rattus norvegicus [8],44.4%
same,Activity,Rattus norvegicus [9],96%
COc1ccc2c(c1)c(CC(=O)O)c(C)n2C(=O)c1ccc(Cl)cc1 [INDOMETHACIN],Activity,Rattus norvegicus [10],286.6%
same,Activity,Rattus norvegicus [11],176.7%
COc1ccc2c(c1)c(CCNC(C)=O)c1n2C(=O)C=C1C,Activity,Rattus norvegicus [12],144.6%
same,inhibition in vivo at 5.13 mg/kg,Mus musculus [13],68.7%
same,inhibition in vivo at 5.13 mg/kg,Rattus norvegicus [14],82.6%
same,inhibition in vivo at 5.13 mg/kg,Rattus norvegicus [15],72.6%
same,inhibition in vivo at 5.13 mg/kg,Rattus norvegicus [16],43%
same,inhibition in vivo at 5.13 mg/kg,Rattus norvegicus [17],28.8%
same,inhibition in vivo at 5.13 mg/kg,Rattus norvegicus [18],59.4%
same,inhibition in vivo at 5.13 mg/kg,Rattus norvegicus [19],67.3%
same,Activity,Rattus norvegicus [20],116.6%
COc1ccc2c(c1)c(CCNC(C)=O)c1n2CC(c2ccccc2)=C(C#N)C1=N,Activity,Rattus norvegicus [21],31.7%
same,inhibition in vivo at 6.88 mg/kg,Rattus norvegicus [22],55.2%
same,inhibition in vivo at 6.88 mg/kg,Rattus norvegicus [23],52.2%
same,inhibition in vivo at 6.88 mg/kg,Rattus norvegicus [24],48%
same,Activity,Rattus norvegicus [25],56.2%
same,inhibition in vivo at 6.88 mg/kg,Mus musculus [26],40.7%
same,inhibition in vivo at 6.88 mg/kg,Rattus norvegicus [27],30.2%
same,inhibition in vivo at 6.88 mg/kg,Rattus norvegicus [28],53.6%
same,inhibition in vivo at 6.88 mg/kg,Rattus norvegicus [29],36.3%
COc1ccc2c(c1)c(CCNC(C)=O)c1n2C(=O)CC1=O,inhibition in vivo at 5.16 mg/kg,Mus musculus [30],24.4%
same,inhibition in vivo at 5.16 mg/kg,Rattus norvegicus [31],43.5%
same,inhibition in vivo at 5.16 mg/kg,Rattus norvegicus [32],30%
same,inhibition in vivo at 5.16 mg/kg,Rattus norvegicus [33],54.8%
same,inhibition in vivo at 5.16 mg/kg,Rattus norvegicus [34],42.9%
same,inhibition in vivo at 5.16 mg/kg,Rattus norvegicus [35],-35.7%
same,inhibition in vivo at 5.16 mg/kg,Rattus norvegicus [36],-27.1%
same,Activity,Rattus norvegicus [37],132.3%
same,Activity,Rattus norvegicus [38],103.6%
COc1ccc2c(c1)c(CCNC(C)=O)c1n2C(=N)C=C1NN,inhibition in vivo at 5.4 mg/kg,Rattus norvegicus [39],53.9%
same,inhibition in vivo at 5.4 mg/kg,Rattus norvegicus [40],36.8%
same,inhibition in vivo at 5.4 mg/kg,Mus musculus [41],-81.1%
same,inhibition in vivo at 5.4 mg/kg,Rattus norvegicus [42],44.2%
same,Activity,Rattus norvegicus [43],243.7%
same,inhibition in vivo at 5.4 mg/kg,Rattus norvegicus [44],54.8%
same,inhibition in vivo at 5.4 mg/kg,Rattus norvegicus [45],57.7%
same,inhibition in vivo at 5.4 mg/kg,Rattus norvegicus [46],52.6%
same,Activity,Rattus norvegicus [47],43.7%
